Assay results reported in ChEMBL document CHEMBL5543124, “Lead Compound Development of SRC-3 Inhibitors with Improved Pharmacokinetic Properties and Anticancer Efficacy” (J Med Chem, 2024).
Values belong to the compound of their own block, whether it stands above or below them.

What was measured:
[1] = tested on: MCF7; assay: Cytotoxicity against human MCF7 cells assessed as inhibition of cell growth incubated for 72 hrs by MTT assay; format: functional, cell-based; details: MCF7, 72 h
[2] = Half life in human liver microsomes at 1 uM incubated for 30 mins in presence of NADPH by LC-MS/MS analysis; format: ADME, Microsome; details: 0.5 h
In short: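 Human liver microsomes (1 mg/mL final) in 100 mM phosphate buffer with or without NADPH; compound at 1 μM final, 37 °C. Samples taken at 0, 5, 10, 20, 30 min (0 and 30 min without NADPH), quenched with cold acetonitrile containing internal standards, analysed by LC-MS/MS; verapamil as control.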

[3] = Stability in CD-1 mouse plasma at 37.7 micromol/kg,ip administration measured after 22 hrs by LC-MS/MS analysis; format: ADME, cell-free; details: at 37.7 µmol/kg
In short: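 Female CD-1 mice (n=3) dosed i.p. at 37.7 μmol/kg (equimolar across compounds). Blood (20 μL) drawn at 0.25, 5 and 22 h and processed to plasma. Drug levels quantified by LC-MS/MS.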

[4] = Cytotoxicity against CD-1 mouse Primary hepatocyte assessed as inhibition of cell growth incubated for 72 hrs by MTT assay; format: toxicity, cell-based; details: primary hepatocytes
[5] = Half life in CD-1 mouse at 1 mg/kg,iv administration measured upto 48 hrs by LC-MS/MS analysis; format: ADME, organism-based; details: in vivo
In short: (§1)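 Single intravenous bolus in ICR male mice (n = 3, 6 weeks); dosing solution 0.5 mg/mL in 20% DMSO, 16% PEG, 4% dextrose in PBS. Tail-vein blood (10 μL) taken at 2, 5, 15, 30 min and 1, 2, 4, 8, 24, 48 h. Plasma quantified by LC-MS/MS against a 0.5–1000 ng/mL calibration; parameters from non-compartmental analysis.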

[6] = Tmax in CD-1 mouse at 1 mg/kg,iv administration measured upto 48 hrs by LC-MS/MS analysis; format: ADME, organism-based; details: in vivo
In short: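 Male ICR mice (n=3, 6 weeks) given 1 mg/kg i.v. from a 0.5 mg/mL solution in 20% DMSO/16% PEG/4% dextrose in PBS. Tail-vein blood (10 μL) drawn at 2, 5, 15 and 30 min and at 1, 2, 4, 8, 24 and 48 h. Plasma quantified by LC-MS/MS against 0.5–1000 ng/mL calibration standards with QC samples. Parameters from non-compartmental analysis.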

[7] = Cmax in CD-1 mouse at 1 mg/kg,iv administration measured upto 48 hrs by LC-MS/MS analysis; format: ADME, organism-based; details: in vivo; in short: as §1
[8] = AUC (0 to t) in CD-1 mouse at 1 mg/kg,iv administration measured upto 48 hrs by LC-MS/MS analysis; format: ADME, organism-based; details: in vivo; in short: as §1
[9] = Clearance in CD-1 mouse at 1 mg/kg,iv administration measured upto 48 hrs by LC-MS/MS analysis; format: ADME, organism-based; details: in vivo; in short: as §1
[10] = Half life in CD-1 mouse at 10 mg/kg,po administration measured upto 48 hrs by LC-MS/MS analysis; format: ADME, organism-based; details: in vivo
In short: (§2)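 Oral gavage in ICR male mice (n = 3); dosing solution 1 mg/mL in 20% DMSO, 16% PEG, 4% dextrose in PBS. Tail-vein blood (10 μL) taken at 15, 30 min and 1, 2, 4, 8, 24, 48 h. Plasma quantified by LC-MS/MS against a 0.5–1000 ng/mL calibration; parameters from a non-compartmental extravascular model.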

[11] = Tmax in CD-1 mouse at 10 mg/kg,po administration measured upto 48 hrs by LC-MS/MS analysis; format: ADME, organism-based; details: in vivo
In short: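 Male ICR mice (n=3) dosed by oral gavage at 10 mg/kg from a 1 mg/mL solution in 20% DMSO/16% PEG/4% dextrose in PBS. Tail-vein blood (10 μL) drawn at 15 and 30 min and at 1, 2, 4, 8, 24 and 48 h. Plasma quantified by LC-MS/MS against calibration standards. Parameters from non-compartmental extravascular model.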

[12] = Cmax in CD-1 mouse at 10 mg/kg,po administration measured upto 48 hrs by LC-MS/MS analysis; format: ADME, organism-based; details: in vivo; in short: as §2
[13] = AUC (0 to t) in CD-1 mouse at 10 mg/kg,po administration measured upto 48 hrs by LC-MS/MS analysis; format: ADME, organism-based; details: in vivo; in short: as §2
[14] = Oral bioavailability in CD-1 mouse at 10 mg/kg administration measured upto 48 hrs by LC-MS/MS analysis; format: ADME, organism-based; details: in vivo
[15] = molecular target: Prostaglandin G/H synthase 1 (Homo sapiens, UniProt P23219); assay: Inhibition of COX1 (unknown origin); format: toxicity
Prostaglandin G/H synthase 1, sequence (P23219 whole entry): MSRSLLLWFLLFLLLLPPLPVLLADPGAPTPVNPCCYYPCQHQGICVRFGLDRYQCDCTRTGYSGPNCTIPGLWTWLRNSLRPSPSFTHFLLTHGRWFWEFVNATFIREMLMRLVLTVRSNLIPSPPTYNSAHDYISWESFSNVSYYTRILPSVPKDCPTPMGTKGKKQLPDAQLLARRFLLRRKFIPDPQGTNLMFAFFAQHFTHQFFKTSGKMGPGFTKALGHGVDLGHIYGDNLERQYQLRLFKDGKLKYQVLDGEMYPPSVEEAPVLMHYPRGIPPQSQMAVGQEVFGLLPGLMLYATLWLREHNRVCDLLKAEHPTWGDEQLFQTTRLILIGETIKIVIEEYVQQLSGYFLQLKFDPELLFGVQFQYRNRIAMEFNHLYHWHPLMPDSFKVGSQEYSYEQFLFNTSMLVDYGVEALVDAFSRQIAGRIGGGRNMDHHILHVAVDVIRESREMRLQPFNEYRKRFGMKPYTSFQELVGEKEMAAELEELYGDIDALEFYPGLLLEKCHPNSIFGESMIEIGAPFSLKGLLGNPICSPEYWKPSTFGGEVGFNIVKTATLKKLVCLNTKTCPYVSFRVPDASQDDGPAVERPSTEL
In short: (§3)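 Tested in a commercial off-target safety screening panel of 78 targets. Values reported as RC50, taken as IC50 except for agonist mode, where RC50 is EC50.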

[16] = molecular target: T1, Prostaglandin G/H synthase 2 (Homo sapiens, UniProt P35354); assay: Inhibition of COX2 (unknown origin); format: toxicity; in short: as §3
T1 sequence (P35354 whole entry): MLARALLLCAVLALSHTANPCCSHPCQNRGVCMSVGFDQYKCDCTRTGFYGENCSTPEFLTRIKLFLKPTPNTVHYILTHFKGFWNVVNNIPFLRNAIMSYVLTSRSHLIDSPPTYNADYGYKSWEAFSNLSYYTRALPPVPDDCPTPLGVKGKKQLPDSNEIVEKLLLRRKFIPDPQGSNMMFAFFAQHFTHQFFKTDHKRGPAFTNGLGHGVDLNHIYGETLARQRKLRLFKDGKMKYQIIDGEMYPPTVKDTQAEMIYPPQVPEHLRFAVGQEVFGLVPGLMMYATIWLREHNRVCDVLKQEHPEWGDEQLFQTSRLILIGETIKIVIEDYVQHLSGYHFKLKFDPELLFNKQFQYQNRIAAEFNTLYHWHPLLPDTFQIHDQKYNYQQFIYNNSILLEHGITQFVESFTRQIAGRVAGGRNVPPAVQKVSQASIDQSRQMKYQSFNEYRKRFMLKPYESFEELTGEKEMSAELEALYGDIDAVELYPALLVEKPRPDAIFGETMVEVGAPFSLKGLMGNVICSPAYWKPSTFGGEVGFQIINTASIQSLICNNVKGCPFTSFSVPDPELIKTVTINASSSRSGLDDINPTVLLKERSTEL

[17] = molecular target: Voltage-gated inwardly rectifying potassium channel KCNH2 (Homo sapiens, UniProt Q12809); assay: Inhibition of hERG transfected in HEK293 cells by patch clamp assay; format: toxicity, cell-based
Voltage-gated inwardly rectifying potassium channel KCNH2, sequence (Q12809 whole entry): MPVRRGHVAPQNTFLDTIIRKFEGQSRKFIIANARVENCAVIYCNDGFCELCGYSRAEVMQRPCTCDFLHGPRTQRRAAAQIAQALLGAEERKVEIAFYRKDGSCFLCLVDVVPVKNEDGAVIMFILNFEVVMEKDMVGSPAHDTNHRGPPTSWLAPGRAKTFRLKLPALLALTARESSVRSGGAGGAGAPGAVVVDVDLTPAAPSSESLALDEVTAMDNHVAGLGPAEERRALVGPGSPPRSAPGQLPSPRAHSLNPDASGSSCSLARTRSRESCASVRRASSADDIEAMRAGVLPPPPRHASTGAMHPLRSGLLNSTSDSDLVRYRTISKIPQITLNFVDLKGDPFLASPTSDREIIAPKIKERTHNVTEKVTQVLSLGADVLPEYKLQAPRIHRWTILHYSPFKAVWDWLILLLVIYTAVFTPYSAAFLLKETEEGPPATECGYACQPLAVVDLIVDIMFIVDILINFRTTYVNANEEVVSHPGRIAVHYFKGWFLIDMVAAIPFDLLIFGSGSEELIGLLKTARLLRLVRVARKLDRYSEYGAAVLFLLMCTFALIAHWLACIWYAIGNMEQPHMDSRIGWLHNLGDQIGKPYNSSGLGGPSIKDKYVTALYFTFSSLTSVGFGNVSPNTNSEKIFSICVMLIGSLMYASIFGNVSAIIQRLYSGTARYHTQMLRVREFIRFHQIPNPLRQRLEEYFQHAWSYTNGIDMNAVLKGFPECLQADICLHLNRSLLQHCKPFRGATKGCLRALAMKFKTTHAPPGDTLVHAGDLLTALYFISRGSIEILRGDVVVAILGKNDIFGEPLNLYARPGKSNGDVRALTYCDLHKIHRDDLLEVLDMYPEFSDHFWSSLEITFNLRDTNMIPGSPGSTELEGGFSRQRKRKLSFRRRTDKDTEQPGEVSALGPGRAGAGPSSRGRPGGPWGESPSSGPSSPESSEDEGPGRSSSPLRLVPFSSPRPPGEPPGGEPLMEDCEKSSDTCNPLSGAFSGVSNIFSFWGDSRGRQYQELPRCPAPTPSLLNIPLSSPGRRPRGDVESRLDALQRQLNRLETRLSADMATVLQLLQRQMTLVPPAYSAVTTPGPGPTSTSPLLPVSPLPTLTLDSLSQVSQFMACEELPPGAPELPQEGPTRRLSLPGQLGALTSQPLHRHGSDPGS

[18] = molecular target: hERG (KCNH2) (Homo sapiens, UniProt Q12809); assay: Inhibition of hERG transfected in HEK293 cells at 30 uM by patch clamp assay relative to control; format: toxicity, cell-based; details: HEK293 cells transfected with hERG
hERG (KCNH2), sequence (Q12809 whole entry): as above

[19] = Drug concentration in CD-1 mouse plasma at 37.7 micromol/kg,ip administration measured after 22 hrs by LC-MS/MS analysis; format: ADME, cell-free; details: dose 37.7 µmol/kg
In short: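 Female CD-1 mice (n = 3) dosed ip at 37.7 μmol/kg. Blood (20 μL) taken at 0.25, 5 and 22 h, processed to plasma, and drug quantified by LC-MS/MS.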

[20] = Stability in human plasma incubated upto 150 mins; format: ADME, cell-free; details: 2.5 h
[21] = Toxicity in mouse assessed as mild stress at 100 mg/kg,po administration for 4 weeks; format: organism-based; details: in vivo, 672 h
In short: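 Mice dosed orally at up to 100 mg/kg, the highest dose tested. Observed for signs of stress.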

[22] = Toxicity in mouse assessed as body weight loss at 50 mg/kg,po administration for 4 weeks; format: organism-based; details: in vivo, 672 h
In short: (§4)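 Mice dosed orally once daily at 50 or 100 mg/kg for 4 weeks. Body weight monitored throughout.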

[23] = Toxicity in mouse assessed as body weight loss at 100 mg/kg,po administration for 4 weeks; format: organism-based; details: in vivo, 672 h; in short: as §4
[24] = tested on: CYP1A2; assay: Stability in human liver microsomes assessed as CYP1A2-mediated drug metabolism incubated for 1 hr; format: ADME, Microsome; details: read-out: Drug metabolism

Compound: C/C(=N\N=c1/[nH]c2cc(F)c(F)cc2n1C)c1cn(C)cn1
- IC50 [1]: > 1000 nM

Compound: C/C(=N\Oc1nc2ccccc2n1C)c1ccccn1
- IC50 [1]: > 1000 nM

Compound: C/C(=N\N=c1n(C)c2ccccc2n1C)c1ccc(F)cn1
- IC50 [1]: > 1000 nM

Compound: C/C(=N\N=c1/[nH]c2cc(F)c(F)cc2n1C)c1ccccn1
- IC50 [1]: 6.3 nM

Compound: C/C(=N\N=c1/[nH]c2cc(F)c(F)cc2n1C)c1ccc(-c2cnn(C)c2)cn1
- IC50 [1]: 6.7 nM

- t1/2 [2]: 5.76 min
- Stability [3]: Stable
Compound: C/C(=N\Nc1nc2cc(F)ccc2n1C)c1ccc(F)cn1
- IC50 [1]: 2.5 nM

Compound: C/C(=N\N=c1/[nH]c2cc(F)c(F)cc2n1C)c1cccs1
- IC50 [1]: > 1000 nM

Compound: C/C(=N\N=c1/[nH]c2cc(F)c(F)cc2n1C)c1ccncc1
- IC50 [1]: > 1000 nM

Compound: Cn1c(N2N=C(c3ccccn3)CC2=O)nc2ccccc21
- IC50 [1]: > 1000 nM

- t1/2 [2]: 3 min
Compound: C/C(=N\Nc1nc2ccccc2n1C)c1ccccn1
- IC50 [1]: 22 nM

Compound: C/C(=N\N=c1/[nH]c2cc(F)c(F)cc2n1C)c1ccc(C(N)=O)cn1
- IC50 [1]: 2.7 nM

Compound: C/C(=N\N=c1/[nH]c2cc(F)c(F)cc2n1C)c1ccc(C(=O)O)cn1
- IC50 [1]: > 1000 nM

Compound: C/C(=N\N=c1/[nH]c2cc(F)c(F)cc2n1C)c1ccc(OCCCS(C)(=O)=O)cn1
- IC50 [1]: 249 nM

Compound: C/C(=N\N=c1/[nH]c2cc(F)c(F)cc2n1C)c1ccc(-c2nnn[nH]2)cn1
- IC50 [1]: > 1000 nM

Compound: C/C(=N\N=c1/sc2ccccc2n1C)c1ccc(F)cn1
- IC50 [1]: > 1000 nM

Compound: COC(=O)c1ccc(/C(C)=N/N=c2\[nH]c3cc(F)c(F)cc3n2C)nc1
- IC50 [1]: 2.9 nM

Compound: C/C(=N\N=c1/[nH]c2cc(F)c(F)cc2n1C)c1ccc(OCCCN2CCOCC2)cn1
- IC50 [1]: 30.5 nM

Compound: C/C(=N\N=c1/[nH]c2cc(F)c(F)cc2n1C)c1ccncn1
- IC50 [1]: 10.7 nM

Compound: C/C(=N\N=c1/[nH]c2cc(Cl)c(Cl)cc2n1C)c1ccc(F)cn1
- IC50 [1]: 18 nM

Compound: C/C(=N\N=c1/[nH]c2cc(F)c(F)cc2n1C)c1ccccc1
- IC50 [1]: > 1000 nM

Compound: Cn1c(NNC(=O)c2ccccn2)nc2ccccc21
- IC50 [1]: 494 nM

- t1/2 [5]: 195 min
- Tmax [6]: 1.98 min
- Cmax [7]: 552 ng/mL
- AUCt [8]: 87.6 ng·h/mL
- clearance [9]: 176 mL/min/kg
- t1/2 [10]: 545 min
- Tmax [11]: 15 min
- Cmax [12]: 89 ng/mL
- AUCt [13]: 477 ng·h/mL
- F [14]: 54.4%
- t1/2 [2]: 3.71 min
- concentration at 22 h [19]: 117 nM
- Stability [20]: Stable
- Stability [3]: Stable
- metabolised at 1 h [24]: 98%
Compound: C/C(=N\Nc1nc2cc(F)c(F)cc2n1C)c1ncccn1
- IC50 at 72 h [4]: > 1000 nM
- IC50 [15]: 2900 nM
- IC50 [16]: 2400 nM
- IC50 [17]: > 30000 nM
- inhibition at 30 µM [18]: < 50%
- Activity [21]: Non-Toxic
- Activity [22]: Non-Toxic
- Activity [23]: Non-Toxic

Compound: C/C(=N\N=c1/[nH]c2cc(F)c(F)cc2n1C)c1cocn1
- IC50 [1]: > 1000 nM

Compound: C/C(=N\N=c1/[nH]c2cc(F)c(F)cc2n1C)c1cccnc1
- IC50 [1]: > 1000 nM

Compound: C/C(=N\N=c1/[nH]c2cc(F)c(F)cc2n1C)c1ccc(C(=O)N2CCOCC2)cn1
- IC50 [1]: 44.7 nM

- t1/2 [2]: 4.93 min
- Stability [3]: Stable
Compound: C/C(=N\Nc1nc2ccccc2n1C)c1ccc(F)cn1
- IC50 [1]: 5.4 nM
